Results published in ChEMBL document CHEMBL1177865, “Synthesis and anticancer activity of some novel 2-substituted benzimidazole derivatives” (Eur J Med Chem, 2010).
In brackets after ≈: the same amount, converted by molar mass.

Legend:
Type in all cases: functional, cell-based
HepG2 = experiment: Cytotoxicity against human HepG2 cells after 48 hrs by sulforhodamine B assay; conditions: HepG2, 48 h
Summary of the method: (§1)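 Cells seeded at 10^4 per well and allowed to attach for 24 h, then exposed to compound at 0, 1, 2.5, 5 and 10 μg/ml, triplicate wells per dose, 48 h at 37 °C, 5% CO2. Fixed, stained with sulforhodamine B, excess dye removed with acetic acid, bound dye dissolved in Tris EDTA, absorbance read. IC50 (μg/ml, 50% survival reduction) taken from triplicate dose–response curves.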

MCF7 = experiment: Cytotoxicity against human MCF7 cells after 48 hrs by sulforhodamine B assay; conditions: MCF7, 48 h; summary of the method: as §1
HCT-116 = experiment: Cytotoxicity against human HCT116 cells after 48 hrs by sulforhodamine B assay; conditions: HCT-116, 48 h; summary of the method: as §1

Compound | IC50 (HepG2) [µg/mL] | IC90 (HepG2) [µg/mL] | IC50 (MCF7) [µg/mL] | IC90 (MCF7) [µg/mL] | IC50 (HCT-116) [µg/mL] | IC90 (HCT-116) [µg/mL]
COc1ccccc1C1=CS/C(=C(\C#N)c2nc3cc(C(=O)O)ccc3[nH]2)N1c1ccc(Br)cc1 | 3.16 (≈ 5.79 µM) | 9.31 (≈ 17.1 µM) | 2.85 (≈ 5.23 µM) | 13.2 (≈ 24.3 µM) | 3.75 (≈ 6.88 µM) | 12.1 (≈ 22.1 µM)
Nc1c(-c2nc3cc(C(=O)O)ccc3[nH]2)sc(=S)n1Cc1ccccc1 | 0.55 (≈ 1.44 µM) | 7.53 (≈ 19.7 µM) | 3.51 (≈ 9.18 µM) | 14.1 (≈ 36.8 µM) | 4.23 (≈ 11.1 µM) | 14 (≈ 36.7 µM)
N#C/C(=C\c1ccc(F)cc1)c1nc2cc(Cl)ccc2[nH]1 | 0.55 (≈ 1.85 µM) | 7.62 (≈ 25.6 µM) | 3.41 (≈ 11.5 µM) | 13.3 (≈ 44.8 µM) | 8.4 (≈ 28.2 µM) | 14.8 (≈ 49.8 µM)
N#CC(=C1CCCCC1)c1nc2cc(C(=O)O)ccc2[nH]1 | 1.65 (≈ 5.87 µM) | 8.61 (≈ 30.6 µM) | 2.15 (≈ 7.64 µM) | 11.7 (≈ 41.6 µM) | 8.25 (≈ 29.3 µM) | 14.2 (≈ 50.4 µM)
N#C/C(=C1\SCC(=O)N1c1ccccc1)c1nc2cc(Cl)ccc2[nH]1 | 0.93 (≈ 2.54 µM) | 7.89 (≈ 21.5 µM) | 2.83 (≈ 7.71 µM) | 12.6 (≈ 34.4 µM) | 3.72 (≈ 10.1 µM) | 12 (≈ 32.8 µM)
N#C/C(=C1\SCCCN1c1ccccc1)c1nc2cc(C(=O)O)ccc2[nH]1 | 1.87 (≈ 4.97 µM) | 8.8 (≈ 23.4 µM) | 4.04 (≈ 10.7 µM) | 15 (≈ 39.9 µM) | 9.39 (≈ 24.9 µM) | 14.7 (≈ 39.1 µM)
N#C/C(=C1\SC(=O)CN1C1CCCCC1)c1nc2cc(C(=O)O)ccc2[nH]1 | 1.35 (≈ 3.53 µM) | 9.15 (≈ 23.9 µM) | 3.83 (≈ 10 µM) | 15 (≈ 39.3 µM) | 5.52 (≈ 14.4 µM) | 14.1 (≈ 36.9 µM)
COc1cccc2c1C(=O)c1c(O)c3c(c(O)c1C2=O)C[C@@](O)(C(=O)CO)C[C@@H]3O[C@H]1C[C@H](N)[C@H](O)[C@H](C)O1 [DOXORUBICIN] | 0.59 (≈ 1.09 µM) | 6.82 (≈ 12.5 µM) | – | 8.77 (≈ 16.1 µM) | 0.65 (≈ 1.2 µM) | 7.32 (≈ 13.5 µM)
